We go through four molecules from publication PMC7591136 (ACS biomaterials science & engineering, 2019).

The nature of data set [1]: pKa determination by UV–vis titration. Type of data set: physicochemical. The conditions noted are these: neutral pH.
Data set [2] is described as follows: Partition coefficients, 1-octanol / PBS pH 7.4, shake flask. It counts as physicochemical. The settings on record: 1-octanol / PBS pH 7.4, 20 °C. In outline:
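Shake-flask (OECD) partitioning between 1-octanol and PBS pH 7.4 at 20 °C, run in triplicate with three different organic:aqueous volume ratios. Analyte was kept below 2.0 mM in each phase. Phases were separated by centrifugation and quantified by C-18 reverse-phase HPLC (35 °C, UV 300 nm) against 8-point standard curves (0.005–1.000 mg/mL). For the ionizable parent drug, the value is a distribution coefficient.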

The next data set has as its system HIV-1 BaL. It counts as cell-based. The settings on record: Human immunodeficiency virus 1, BAL, TZM-bl, 48 h.
The conditions of data set [3]: cited from earlier work.

As usually defined, the IC50 is the concentration needed to halve the response being measured. Higher therefore signals lower potency. For orientation: aqueous solubility means how much of the substance goes into solution per volume.

In brackets after ≈: the same amount, converted by molar mass. Bounds are passed on as bounds.

For the molecule `Cc1nnc(C(=O)NC(C)(C)c2nc(C(=O)NCc3ccc(F)cc3)c(O)c(=O)n2C)o1` [RAL, raltegravir], the ionized fraction in data set [1] was more than 85%. Besides, the “apparent POW (distribution coefficient)” value in data set [2] turned out to be 2.0. In the data set with HIV-1 BaL, this molecule registered an IC50 of 4.5 ± 0.5 nM. Also, the aqueous solubility in data set [3] (neutral form) is 1300 µg/mL (≈ 2930 µM).

For `Cc1cc(C)c(Nc2ccnc(Nc3ccc(C#N)cc3)n2)c(C)c1` [dapivirine], the reported aqueous solubility in data set [3] is less than 10 µg/mL.

`O=C1Nc2ccc(Cl)cc2[C@@](C#CC2CC2)(C(F)(F)F)O1` [efavirenz]: the reported aqueous solubility in data set [3] is less than 10 µg/mL.

Regarding `Cc1cccc(C)c1OCC(=O)N[C@@H](Cc1ccccc1)[C@@H](O)C[C@H](Cc1ccccc1)NC(=O)[C@H](C(C)C)N1CCCNC1=O` [liponavir], in data set [3], the reported aqueous solubility is less than 10 µg/mL.
